Data taken from ChEMBL document CHEMBL4431328, “Development of a Single-Chain Peptide Agonist of the Relaxin-3 Receptor Using Hydrocarbon Stapling” (J Med Chem, 2016).
The source made the active and inactive calls. The rule behind the calls is not given here. Where a SMILES comes first, the peptide text is derived from it. Bridges are numbered along the chain shown (N, C = ends). [ ]: non-standard residue; d: D form. S5 = C=CCCC[C@](C)(N)C(=O)O; hCys = N[C@@H](CCS)C(=O)O

Columns and labels:
Relaxin receptor 1 = target: T1, Relaxin receptor 1 (Homo sapiens, UniProt Q9HBX9); experiment: (§1) Agonist activity at RXFP1 receptor (unknown origin) expressed in HEK-293T cells cotransfected with beta-galactosidase assessed as cAMP activation by beta-galactosidase reporter gene assay; type: functional, cell-based
T1 sequence (Q9HBX9 whole entry): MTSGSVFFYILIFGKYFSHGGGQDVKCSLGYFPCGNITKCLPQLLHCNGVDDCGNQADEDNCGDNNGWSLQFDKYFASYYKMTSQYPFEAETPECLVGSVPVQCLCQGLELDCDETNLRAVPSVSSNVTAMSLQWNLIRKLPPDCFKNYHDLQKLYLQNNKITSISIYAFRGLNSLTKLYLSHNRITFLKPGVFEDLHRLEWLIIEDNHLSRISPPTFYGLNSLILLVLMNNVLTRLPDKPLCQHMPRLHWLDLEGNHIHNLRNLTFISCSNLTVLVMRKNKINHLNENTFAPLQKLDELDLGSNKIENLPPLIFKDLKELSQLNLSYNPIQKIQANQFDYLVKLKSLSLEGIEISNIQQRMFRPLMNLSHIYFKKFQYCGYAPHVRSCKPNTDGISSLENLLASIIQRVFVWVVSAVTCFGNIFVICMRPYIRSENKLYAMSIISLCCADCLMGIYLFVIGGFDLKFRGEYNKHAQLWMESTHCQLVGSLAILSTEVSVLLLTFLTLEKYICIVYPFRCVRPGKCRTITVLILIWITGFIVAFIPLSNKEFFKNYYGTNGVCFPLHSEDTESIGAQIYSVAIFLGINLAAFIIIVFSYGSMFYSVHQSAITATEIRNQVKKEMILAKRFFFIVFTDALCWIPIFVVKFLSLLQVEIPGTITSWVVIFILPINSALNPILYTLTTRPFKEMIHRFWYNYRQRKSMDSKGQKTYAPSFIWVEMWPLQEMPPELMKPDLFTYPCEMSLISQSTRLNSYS
Procedure, shortened: (§2)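 Tested for RXFP1 activation at concentrations up to 10 µM, alongside the […] as a reference.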

[1] = target: T2, Relaxin receptor 1 (Homo sapiens) (UniProt Q9HBX9); experiment: Agonist activity at RXFP1 receptor (unknown origin) expressed in HEK-293T cells cotransfected with beta-galactosidase assessed as cAMP activation at 10 uM by beta-galactosidase reporter gene assay; type: functional, cell-based; procedure, shortened: as §2
T2 sequence (whole entry): T1 sequence (Q9HBX9 whole entry)

Relaxin-3 receptor 1 [2] = target: T3, Relaxin-3 receptor 1 (Homo sapiens, UniProt Q9NSD7); experiment: Displacement of Eu-H3/15 from human RXFP3 receptor expressed in CHOK1 cells by time-resolved fluorescent whole cell binding assay; type: cell-based
T3 sequence (Q9NSD7 whole entry): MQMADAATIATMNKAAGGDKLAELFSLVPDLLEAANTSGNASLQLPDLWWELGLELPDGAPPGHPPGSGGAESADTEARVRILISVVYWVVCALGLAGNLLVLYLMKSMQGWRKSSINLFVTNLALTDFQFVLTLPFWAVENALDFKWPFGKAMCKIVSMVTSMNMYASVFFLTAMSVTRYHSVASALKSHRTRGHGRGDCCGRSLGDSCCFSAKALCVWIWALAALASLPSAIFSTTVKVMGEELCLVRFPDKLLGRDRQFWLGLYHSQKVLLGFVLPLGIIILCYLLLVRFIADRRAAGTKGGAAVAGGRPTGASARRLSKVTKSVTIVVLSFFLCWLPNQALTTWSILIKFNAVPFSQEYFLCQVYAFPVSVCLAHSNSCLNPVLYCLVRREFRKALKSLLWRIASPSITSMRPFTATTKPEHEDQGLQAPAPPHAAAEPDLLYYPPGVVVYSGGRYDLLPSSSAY

Relaxin-3 receptor 1 [3] = target: T3, Relaxin-3 receptor 1; experiment: Agonist activity at human RXFP3 receptor expressed in CHOK1 cells cotransfected with beta-galactosidase assessed as inhibition of forskolin-stimulated cAMP by beta-galactosidase reporter gene assay; type: functional, cell-based
Relaxin-3 receptor 2 [4] = target: T4, Relaxin-3 receptor 2 (Homo sapiens, UniProt Q8TDU9); experiment: Displacement of Eu-INSL5 from human RXFP4 receptor expressed in CHOK1 cells by time-resolved fluorescent whole cell binding assay; type: cell-based
T4 sequence (Q8TDU9 whole entry): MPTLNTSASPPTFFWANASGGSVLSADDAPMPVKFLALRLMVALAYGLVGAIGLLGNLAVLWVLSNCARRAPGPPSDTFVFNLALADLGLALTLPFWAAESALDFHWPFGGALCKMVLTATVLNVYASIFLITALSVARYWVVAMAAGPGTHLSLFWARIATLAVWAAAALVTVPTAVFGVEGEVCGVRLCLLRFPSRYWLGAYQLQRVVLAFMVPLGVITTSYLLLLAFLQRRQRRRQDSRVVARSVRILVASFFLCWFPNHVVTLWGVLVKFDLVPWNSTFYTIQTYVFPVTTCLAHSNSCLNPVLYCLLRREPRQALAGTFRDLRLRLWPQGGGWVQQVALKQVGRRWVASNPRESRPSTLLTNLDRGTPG

Relaxin-3 receptor 2 [5] = target: T4, Relaxin-3 receptor 2; experiment: Agonist activity at human RXFP4 receptor expressed in CHOK1 cells cotransfected with beta-galactosidase assessed as inhibition of forskolin-stimulated cAMP by beta-galactosidase reporter gene assay; type: functional, cell-based
[6] = target: T2, Relaxin receptor 1 (Homo sapiens); experiment: as §1; type: functional, cell-based; procedure, shortened: as §2

| Compound | EC50 (Relaxin receptor 1) [µM] | Activity [1] | Ki (Relaxin-3 receptor 1 [2]) [nM] | EC50 (Relaxin-3 receptor 1 [3]) [nM] | Ki (Relaxin-3 receptor 2 [4]) [nM] | EC50 (Relaxin-3 receptor 2 [5]) [nM] | pEC50 [6] | pKi (Relaxin-3 receptor 2 [4]) |
| --- | --- | --- | --- | --- | --- | --- | --- | --- |
| CC[C@H](C)[C@H](NC(=O)[C@H](C)NC(=O)[C@@H](NC(=O)[C@H](CCC(N)=O)NC(=O)[C@H](C)NC(=O)[C@H](CCCNC(=N)N)NC(=O)[C@@H](NC(=O)[C@H](CC(C)C)NC(=O)[C@H](CCC(=O)O)NC(=O)[C@H](CCCNC(=N)N)NC(=O)CNC(=O)[C@H](CS)NC(=O)[C@H](CC(C)C)NC(=O)[C@H](CCCCN)NC(=O)[C@@H](NC(=O)[C@@H](NC(=O)[C@H](CCC(=O)O)NC(=O)[C@H](CCC(=O)O)NC(=O)[C@H](CCSC)NC(=O)[C@H](Cc1c[nH]c2ccccc12)NC(=O)[C@H](CO)NC(=O)[C@@H](N)CC(=O)O)C(C)C)[C@@H](C)CC)C(C)C)[C@@H](C)CC)C(=O)N[C@@H](CS)C(=O)NCC(=O)N[C@@H](CCSC)C(=O)N[C@@H](CO)C(=O)N[C@H](C(=O)N[C@@H](Cc1c[nH]c2ccccc12)C(=O)N[C@@H](CO)C(=O)O)[C@@H](C)O | > 10 | inactive |  |  |  |  |  |  |
| CC[C@H](C)[C@@H]1NC(=O)[C@H](Cc2ccccc2)NC(=O)[C@@](C)(NC(=O)[C@H](CCCNC(=N)N)NC(=O)CNC(=O)[C@@H](N)CO)CCC/C=C/CCC[C@@](C)(C(=O)N[C@H](C(=O)N[C@H](C(=O)N[C@@H](Cc2ccccc2)C(=O)N[C@H](C(=O)N[C@@H](CO)C(=O)NCC(=O)NCC(=O)N[C@@H](CO)C(=O)N[C@@H](CCCNC(=N)N)C(=O)N[C@@H](Cc2c[nH]c3ccccc23)C(=O)O)[C@@H](C)O)[C@@H](C)CC)C(C)C)NC(=O)[C@H](CCCNC(=N)N)NC1=O (H-SGR[S5]FIR[S5]VIFTSGGSRW-OH; staple (E) 4-8) |  | inactive | 151 | 4.47 | 407 | 191 | inactive |  |
| CC[C@H](C)[C@@H]1NC(=O)[C@H](Cc2ccccc2)NC(=O)[C@@H](NC(=O)[C@H](CCCNC(=N)N)NC(=O)CNC(=O)[C@H](CO)NC(C)=O)CCSSCC[C@@H](C(=O)N[C@H](C(=O)N[C@H](C(=O)N[C@@H](Cc2ccccc2)C(=O)N[C@H](C(=O)N[C@@H](CO)C(=O)NCC(=O)NCC(=O)N[C@@H](CO)C(=O)N[C@@H](CCCNC(=N)N)C(=O)N[C@@H](Cc2c[nH]c3ccccc23)C(=O)O)[C@@H](C)O)[C@@H](C)CC)C(C)C)NC(=O)[C@H](CCCNC(=N)N)NC1=O (Ac-SGR[hCys]FIR[hCys]VIFTSGGSRW-OH; disulfide 4-8) |  | inactive | 2510 | > 10000 | > 10000 | 3720 |  |  |
| CC[C@H](C)[C@@H]1NC(=O)[C@H](Cc2ccccc2)NC(=O)[C@@H](NC(=O)[C@H](CCCNC(=N)N)NC(=O)CNC(=O)[C@H](CO)NC(C)=O)CCC(=O)NCCCC[C@@H](C(=O)N[C@H](C(=O)N[C@H](C(=O)N[C@@H](Cc2ccccc2)C(=O)N[C@H](C(=O)N[C@@H](CO)C(=O)NCC(=O)NCC(=O)N[C@@H](CO)C(=O)N[C@@H](CCCNC(=N)N)C(=O)N[C@@H](Cc2c[nH]c3ccccc23)C(=O)O)[C@@H](C)O)[C@@H](C)CC)C(C)C)NC(=O)[C@H](CCCNC(=N)N)NC1=O (Ac-SGREFIRKVIFTSGGSRW-OH; lactam 4-8) |  | inactive |  | > 1000 | > 10000 | 537 |  |  |
| CC[C@H](C)[C@H](NC(=O)[C@H](Cc1ccccc1)NC(=O)[C@H](CCC(=O)O)NC(=O)[C@H](CCCNC(=N)N)NC(=O)CNC(=O)[C@H](CO)NC(=O)[C@H](CC(C)C)NC(=O)[C@H](CCCNC(=N)N)NC(C)=O)C(=O)N[C@@H](CCCNC(=N)N)C(=O)N[C@@]1(C)CCC/C=C\CCC[C@@](C)(C(=O)N[C@@H](CO)C(=O)NCC(=O)NCC(=O)N[C@@H](CO)C(=O)N[C@@H](CCCNC(=N)N)C(=O)N[C@@H](Cc2c[nH]c3ccccc23)C(=O)O)NC(=O)[C@H](Cc2ccccc2)NC(=O)[C@H]([C@@H](C)CC)NC(=O)[C@H](C(C)C)NC1=O (Ac-RLSGREFIR[S5]VIF[S5]SGGSRW-OH; staple (Z) 10-14) |  | inactive | 603 | > 10000 |  | > 10000 | inactive | inactive |
| CC[C@H](C)[C@H](NC(=O)[C@H](Cc1ccccc1)NC(=O)[C@H](CCC(=O)O)NC(=O)[C@H](CCCNC(=N)N)NC(=O)CNC(=O)[C@H](CO)NC(=O)[C@H](CC(C)C)NC(=O)[C@@H](N)CCCNC(=N)N)C(=O)N[C@@H](CCCNC(=N)N)C(=O)N[C@@]1(C)CCC/C=C\CCC[C@@](C)(C(=O)N[C@@H](CO)C(=O)NCC(=O)NCC(=O)N[C@@H](CO)C(=O)N[C@@H](CCCNC(=N)N)C(=O)N[C@@H](Cc2c[nH]c3ccccc23)C(=O)O)NC(=O)[C@H](Cc2ccccc2)NC(=O)[C@H]([C@@H](C)CC)NC(=O)[C@H](C(C)C)NC1=O (H-RLSGREFIR[S5]VIF[S5]SGGSRW-OH; staple (Z) 10-14) |  | inactive | 575 | > 10000 | > 10000 | 2750 | inactive |  |
| CC[C@H](C)[C@@H]1NC(=O)[C@H](Cc2ccccc2)NC(=O)[C@@](C)(NC(=O)[C@H](CCCNC(=N)N)NC(=O)CNC(=O)[C@H](CO)NC(=O)[C@H](CC(C)C)NC(=O)[C@@H](N)CCCNC(=N)N)CCC/C=C/CCC[C@@](C)(C(=O)N[C@H](C(=O)N[C@H](C(=O)N[C@@H](Cc2ccccc2)C(=O)N[C@H](C(=O)N[C@@H](CO)C(=O)NCC(=O)NCC(=O)N[C@@H](CO)C(=O)N[C@@H](CCCNC(=N)N)C(=O)N[C@@H](Cc2c[nH]c3ccccc23)C(=O)O)[C@@H](C)O)[C@@H](C)CC)C(C)C)NC(=O)[C@H](CCCNC(=N)N)NC1=O (H-RLSGR[S5]FIR[S5]VIFTSGGSRW-OH; staple (E) 6-10) |  | inactive |  | 3.55 |  | 123 | inactive |  |
| CC[C@H](C)[C@@H]1NC(=O)[C@H](Cc2ccccc2)NC(=O)[C@@](C)(NC(=O)[C@H](CCCNC(=N)N)NC(=O)CNC(=O)[C@H](CO)NC(=O)[C@H](CC(C)C)NC(=O)[C@H](CCCNC(=N)N)NC(=O)[C@@H](NC(=O)CNC(C)=O)C(C)C)CCC/C=C/CCC[C@@](C)(C(=O)N[C@H](C(=O)N[C@H](C(=O)N[C@@H](Cc2ccccc2)C(=O)N[C@H](C(=O)N[C@@H](CO)C(=O)NCC(=O)NCC(=O)N[C@@H](CO)C(=O)N[C@@H](CCCNC(=N)N)C(=O)N[C@@H](Cc2c[nH]c3ccccc23)C(=O)O)[C@@H](C)O)[C@@H](C)CC)C(C)C)NC(=O)[C@H](CCCNC(=N)N)NC1=O (Ac-GVRLSGR[S5]FIR[S5]VIFTSGGSRW-OH; staple (E) 8-12) |  | inactive | 229 | 11.7 |  |  |  |  |
| CC[C@H](C)[C@@H]1NC(=O)[C@H](Cc2ccccc2)NC(=O)[C@@](C)(NC(=O)[C@H](CCCNC(=N)N)NC(=O)CNC(=O)[C@H](CO)NC(=O)[C@H](CC(C)C)NC(=O)[C@H](CCCNC(=N)N)NC(=O)[C@@H](NC(=O)CN)C(C)C)CCC/C=C/CCC[C@@](C)(C(=O)N[C@H](C(=O)N[C@H](C(=O)N[C@@H](Cc2ccccc2)C(=O)N[C@H](C(=O)N[C@@H](CO)C(=O)NCC(=O)NCC(=O)N[C@@H](CO)C(=O)N[C@@H](CCCNC(=N)N)C(=O)N[C@@H](Cc2c[nH]c3ccccc23)C(=O)O)[C@@H](C)O)[C@@H](C)CC)C(C)C)NC(=O)[C@H](CCCNC(=N)N)NC1=O (H-GVRLSGR[S5]FIR[S5]VIFTSGGSRW-OH; staple (E) 8-12) |  | inactive | 93.3 | 4.47 | 275 | 316 | inactive |  |
